ChEMBL document CHEMBL3784971, “Synthesis, characterization, antimicrobial and biofilm inhibitory studies of new esterquats” (Bioorg Med Chem Lett, 2016)
Values after ≈ are worked out from the molar mass of the structure shown.

Assays:
Candida albicans [1] = test: Antimicrobial activity against Candida albicans MTCC 3017 assessed as growth inhibition after 24 hrs by agar well diffusion method; assay type: functional; details: MTCC 3017, 24 h
Candida albicans [2] = test: Antimicrobial activity against Candida albicans MTCC 183 assessed as growth inhibition after 24 hrs by agar well diffusion method; assay type: functional; details: MTCC 183, 24 h
Candida albicans [3] = test: Antimicrobial activity against Candida albicans MTCC 227 assessed as growth inhibition after 24 hrs by agar well diffusion method; assay type: functional; details: MTCC 227, 24 h
Candida albicans [4] = test: Antimicrobial activity against Candida albicans MTCC 854 assessed as growth inhibition after 24 hrs by agar well diffusion method; assay type: functional; details: MTCC 854, 24 h
Candida albicans [5] = test: Antimicrobial activity against Candida albicans MTCC 1637 assessed as growth inhibition after 24 hrs by agar well diffusion method; assay type: functional; details: MTCC 1637, 24 h
Candida albicans [6] = test: Antimicrobial activity against Candida albicans MTCC 3018 assessed as growth inhibition after 24 hrs by agar well diffusion method; assay type: functional; details: MTCC 3018, 24 h
Candida albicans [7] = test: Antimicrobial activity against Candida albicans MTCC 3958 assessed as growth inhibition after 24 hrs by agar well diffusion method; assay type: functional; details: MTCC 3958, 24 h
Candida albicans [8] = test: Antimicrobial activity against Candida albicans MTCC 4748 assessed as growth inhibition after 24 hrs by agar well diffusion method; assay type: functional; details: MTCC 4748, 24 h
Candida albicans [9] = test: Antimicrobial activity against Candida albicans MTCC 7315 assessed as growth inhibition after 24 hrs by agar well diffusion method; assay type: functional; details: MTCC 7315, 24 h
Candida parapsilosis [10] = test: Antimicrobial activity against Candida parapsilosis MTCC 1744 assessed as growth inhibition after 24 hrs by agar well diffusion method; assay type: functional; details: Lodderomyces parapsilosis, MTCC 1744, 24 h
[Candida] aaseri [11] = Antimicrobial activity against Candida aaseri MTCC 1962 assessed as growth inhibition after 24 hrs by agar well diffusion method; assay type: functional; details: Yamadazyma aaseri, MTCC 1962, 24 h
Nakaseomyces glabratus [12] = test: Antimicrobial activity against Candida glabrata MTCC 3019 assessed as growth inhibition after 24 hrs by agar well diffusion method; assay type: functional; details: MTCC 3019, 24 h
Pichia kudriavzevii [13] = test: Antimicrobial activity against Candida krusei MTCC 3020 assessed as growth inhibition after 24 hrs by agar well diffusion method; assay type: functional; details: MTCC 3020, 24 h
Pichia sporocuriosa [14] = test: Antimicrobial activity against Issatchenkia hanoiensis MTCC 4755 assessed as growth inhibition after 24 hrs by agar well diffusion method; assay type: functional; details: MTCC 4755, 24 h
Candida albicans [15] = test: Fungicidal activity against Candida albicans MTCC 3017 after 24 hrs by serial dilution method; assay type: functional; details: MTCC 3017, 24 h
Candida albicans [16] = test: Fungicidal activity against Candida albicans MTCC 183 after 24 hrs by serial dilution method; assay type: functional; details: MTCC 183, 24 h
Candida albicans [17] = test: Fungicidal activity against Candida albicans MTCC 227 after 24 hrs by serial dilution method; assay type: functional; details: MTCC 227, 24 h
Candida albicans [18] = test: Fungicidal activity against Candida albicans MTCC 854 after 24 hrs by serial dilution method; assay type: functional; details: MTCC 854, 24 h
Candida albicans [19] = test: Fungicidal activity against Candida albicans MTCC 1637 after 24 hrs by serial dilution method; assay type: functional; details: MTCC 1637, 24 h
Candida albicans [20] = test: Fungicidal activity against Candida albicans MTCC 3018 after 24 hrs by serial dilution method; assay type: functional; details: MTCC 3018, 24 h
Candida albicans [21] = test: Fungicidal activity against Candida albicans MTCC 3958 after 24 hrs by serial dilution method; assay type: functional; details: MTCC 3958, 24 h
Candida albicans [22] = test: Fungicidal activity against Candida albicans MTCC 4748 after 24 hrs by serial dilution method; assay type: functional; details: MTCC 4748, 24 h
Candida albicans [23] = test: Fungicidal activity against Candida albicans MTCC 7315 after 24 hrs by serial dilution method; assay type: functional; details: MTCC 7315, 24 h
Candida parapsilosis [24] = test: Fungicidal activity against Candida parapsilosis MTCC 1744 after 24 hrs by serial dilution method; assay type: functional; details: Lodderomyces parapsilosis, MTCC 1744, 24 h
[Candida] aaseri [25] = Fungicidal activity against Candida aaseri MTCC 1962 after 24 hrs by serial dilution method; assay type: functional; details: Yamadazyma aaseri, MTCC 1962, 24 h
Nakaseomyces glabratus [26] = test: Fungicidal activity against Candida glabrata MTCC 3019 after 24 hrs by serial dilution method; assay type: functional; details: MTCC 3019, 24 h
Pichia kudriavzevii [27] = test: Fungicidal activity against Candida krusei MTCC 3020 after 24 hrs by serial dilution method; assay type: functional; details: MTCC 3020, 24 h
Pichia sporocuriosa [28] = test: Fungicidal activity against Issatchenkia hanoiensis MTCC 4755 after 24 hrs by serial dilution method; assay type: functional; details: MTCC 4755, 24 h
Staphylococcus aureus [29] = test: Antimicrobial activity against Staphylococcus aureus MTCC 96 assessed as growth inhibition after 24 hrs by agar well diffusion method; assay type: functional; details: MTCC 96, 24 h
Bacillus subtilis [30] = test: Antimicrobial activity against Bacillus subtilis MTCC 121 assessed as growth inhibition after 24 hrs by agar well diffusion method; assay type: functional; details: MTCC 121, 24 h
Staphylococcus aureus [31] = test: Antimicrobial activity against Staphylococcus aureus MLS16 MTCC 2940 assessed as growth inhibition after 24 hrs by agar well diffusion method; assay type: functional; details: MLS16 MTCC 2940, 24 h
Micrococcus luteus [32] = test: Antimicrobial activity against Micrococcus luteus MTCC 2470 assessed as growth inhibition after 24 hrs by agar well diffusion method; assay type: functional; details: MTCC 2470, 24 h
Raoultella planticola [33] = test: Antimicrobial activity against Klebsiella planticola MTCC 530 assessed as growth inhibition after 24 hrs by agar well diffusion method; assay type: functional; details: MTCC 530, 24 h
Escherichia coli [34] = test: Antimicrobial activity against Escherichia coli MTCC 739 assessed as growth inhibition after 24 hrs by agar well diffusion method; assay type: functional; details: MTCC 739, 24 h
Pseudomonas aeruginosa = test: Antimicrobial activity against Pseudomonas aeruginosa MTCC 2453 assessed as growth inhibition after 24 hrs by agar well diffusion method; assay type: functional; details: MTCC 2453, 24 h
Staphylococcus aureus [35] = test: Bactericidal activity against Staphylococcus aureus MTCC 96 after 24 hrs by serial dilution method; assay type: functional; details: MTCC 96, 24 h
Bacillus subtilis [36] = test: Bactericidal activity against Bacillus subtilis MTCC 121 after 24 hrs by serial dilution method; assay type: functional; details: MTCC 121, 24 h
Staphylococcus aureus [37] = test: Bactericidal activity against Staphylococcus aureus MLS16 MTCC 2940 after 24 hrs by serial dilution method; assay type: functional; details: MLS16 MTCC 2940, 24 h
Micrococcus luteus [38] = test: Bactericidal activity against Micrococcus luteus MTCC 2470 after 24 hrs by serial dilution method; assay type: functional; details: MTCC 2470, 24 h
Raoultella planticola [39] = test: Bactericidal activity against Klebsiella planticola MTCC 530 after 24 hrs by serial dilution method; assay type: functional; details: MTCC 530, 24 h
Escherichia coli [40] = test: Bactericidal activity against Escherichia coli MTCC 739 after 24 hrs by serial dilution method; assay type: functional; details: MTCC 739, 24 h
Staphylococcus aureus [41] = test: Antibiofilm activity against Staphylococcus aureus MTCC 96 after 24 hrs by crystal violet staining based assay; assay type: functional, organism-based; details: MTCC 96, 24 h
Outline: (§1)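 Biofilm inhibition tested for amine esters and esterquats. IC50 values (µg/mL) are the mean of three determinations, with ciprofloxacin as reference.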

Bacillus subtilis [42] = test: Antibiofilm activity against Bacillus subtilis MTCC 121 after 24 hrs by crystal violet staining based assay; assay type: functional, organism-based; details: MTCC 121, 24 h; outline: as §1
Staphylococcus aureus [43] = test: Antibiofilm activity against Staphylococcus aureus MLS16 MTCC 2940 after 24 hrs by crystal violet staining based assay; assay type: functional, organism-based; details: MLS16 MTCC 2940, 24 h; outline: as §1
Micrococcus luteus [44] = test: Antibiofilm activity against Micrococcus luteus MTCC 2470 after 24 hrs by crystal violet staining based assay; assay type: functional, organism-based; details: MTCC 2470, 24 h; outline: as §1

Clc1ccc(COC(Cn2ccnc2)c2ccc(Cl)cc2Cl)c(Cl)c1 (stereo not drawn) [MICONAZOLE]
MIC (Candida albicans [1]): 7.8 µg/mL (≈ 18.7 µM)
MIC (Candida albicans [2]): 7.8 µg/mL (≈ 18.7 µM)
MIC (Candida albicans [3]): 7.8 µg/mL (≈ 18.7 µM)
MIC (Candida albicans [4]): 7.8 µg/mL (≈ 18.7 µM)
MIC (Candida albicans [5]): 7.8 µg/mL (≈ 18.7 µM)
MIC (Candida albicans [6]): 7.8 µg/mL (≈ 18.7 µM)
MIC (Candida albicans [7]): 7.8 µg/mL (≈ 18.7 µM)
MIC (Candida albicans [8]): 7.8 µg/mL (≈ 18.7 µM)
MIC (Candida albicans [9]): 7.8 µg/mL (≈ 18.7 µM)
MIC (Candida parapsilosis [10]): 7.8 µg/mL (≈ 18.7 µM)
MIC ([Candida] aaseri [11]): 7.8 µg/mL (≈ 18.7 µM)
MIC (Nakaseomyces glabratus [12]): 7.8 µg/mL (≈ 18.7 µM)
MIC (Pichia kudriavzevii [13]): 7.8 µg/mL (≈ 18.7 µM)
MIC (Pichia sporocuriosa [14]): 7.8 µg/mL (≈ 18.7 µM)
MFC (Candida albicans [15]): 7.8 µg/mL (≈ 18.7 µM)
MFC (Candida albicans [16]): 7.8 µg/mL (≈ 18.7 µM)
MFC (Candida albicans [17]): 15.6 µg/mL (≈ 37.5 µM)
MFC (Candida albicans [18]): 15.6 µg/mL (≈ 37.5 µM)
MFC (Candida albicans [19]): 15.6 µg/mL (≈ 37.5 µM)
MFC (Candida albicans [20]): 7.8 µg/mL (≈ 18.7 µM)
MFC (Candida albicans [21]): 15.6 µg/mL (≈ 37.5 µM)
MFC (Candida albicans [22]): 7.8 µg/mL (≈ 18.7 µM)
MFC (Candida albicans [23]): 7.8 µg/mL (≈ 18.7 µM)
MFC (Candida parapsilosis [24]): 7.8 µg/mL (≈ 18.7 µM)
MFC ([Candida] aaseri [25]): 7.8 µg/mL (≈ 18.7 µM)
MFC (Nakaseomyces glabratus [26]): 15.6 µg/mL (≈ 37.5 µM)
MFC (Pichia kudriavzevii [27]): 7.8 µg/mL (≈ 18.7 µM)
MFC (Pichia sporocuriosa [28]): 7.8 µg/mL (≈ 18.7 µM)

CCCCCCNCCCCCCCCCCC(=O)OC
MIC (Staphylococcus aureus [29]): 3.9 µg/mL (≈ 13 µM)
MIC (Bacillus subtilis [30]): 7.8 µg/mL (≈ 26 µM)
MIC (Staphylococcus aureus [31]): 3.9 µg/mL (≈ 13 µM)
MIC (Micrococcus luteus [32]): 15.6 µg/mL (≈ 52.1 µM)
MIC (Raoultella planticola [33]): > 125 µg/mL
MIC (Escherichia coli [34]): > 125 µg/mL
MIC (Pseudomonas aeruginosa): > 125 µg/mL
MIC (Candida albicans [1]): 15.6 µg/mL (≈ 52.1 µM)
MIC (Candida albicans [2]): 31.2 µg/mL (≈ 104 µM)
MIC (Candida albicans [3]): 31.2 µg/mL (≈ 104 µM)
MIC (Candida albicans [4]): 15.6 µg/mL (≈ 52.1 µM)
MIC (Candida albicans [5]): 15.6 µg/mL (≈ 52.1 µM)
MIC (Candida albicans [6]): 31.2 µg/mL (≈ 104 µM)
MIC (Candida albicans [7]): 31.2 µg/mL (≈ 104 µM)
MIC (Candida albicans [8]): 62.5 µg/mL (≈ 209 µM)
MIC (Candida albicans [9]): 62.5 µg/mL (≈ 209 µM)
MIC (Candida parapsilosis [10]): 31.2 µg/mL (≈ 104 µM)
MIC ([Candida] aaseri [11]): 15.6 µg/mL (≈ 52.1 µM)
MIC (Nakaseomyces glabratus [12]): 31.2 µg/mL (≈ 104 µM)
MIC (Pichia kudriavzevii [13]): 15.6 µg/mL (≈ 52.1 µM)
MIC (Pichia sporocuriosa [14]): 31.2 µg/mL (≈ 104 µM)
MBC (Staphylococcus aureus [35]): 7.8 µg/mL (≈ 26 µM)
MBC (Bacillus subtilis [36]): 15.6 µg/mL (≈ 52.1 µM)
MBC (Staphylococcus aureus [37]): 7.8 µg/mL (≈ 26 µM)
MBC (Micrococcus luteus [38]): 31.2 µg/mL (≈ 104 µM)
MBC (Raoultella planticola [39]): > 125 µg/mL
MBC (Escherichia coli [40]): > 125 µg/mL
MFC (Candida albicans [15]): 31.2 µg/mL (≈ 104 µM)
MFC (Candida albicans [16]): 62.5 µg/mL (≈ 209 µM)
MFC (Candida albicans [17]): 31.2 µg/mL (≈ 104 µM)
MFC (Candida albicans [18]): 31.2 µg/mL (≈ 104 µM)
MFC (Candida albicans [19]): 31.2 µg/mL (≈ 104 µM)
MFC (Candida albicans [20]): 62.5 µg/mL (≈ 209 µM)
MFC (Candida albicans [21]): 62.5 µg/mL (≈ 209 µM)
MFC (Candida albicans [22]): 62.5 µg/mL (≈ 209 µM)
MFC (Candida albicans [23]): 62.5 µg/mL (≈ 209 µM)
MFC (Candida parapsilosis [24]): 62.5 µg/mL (≈ 209 µM)
MFC ([Candida] aaseri [25]): 31.2 µg/mL (≈ 104 µM)
MFC (Nakaseomyces glabratus [26]): 31.2 µg/mL (≈ 104 µM)
MFC (Pichia kudriavzevii [27]): 31.2 µg/mL (≈ 104 µM)
MFC (Pichia sporocuriosa [28]): 31.2 µg/mL (≈ 104 µM)
IC50 (Staphylococcus aureus [41]): 2.6 µg/mL (≈ 8.68 µM)
IC50 (Bacillus subtilis [42]): 4.2 µg/mL (≈ 14 µM)
IC50 (Staphylococcus aureus [43]): 3.9 µg/mL (≈ 13 µM)
IC50 (Micrococcus luteus [44]): 2.2 µg/mL (≈ 7.35 µM)
